Published values pooled from the literature.
Target: Myosin light chain kinase family member 4 (MYLK4, Homo sapiens, UniProt Q86YV6)
One construct used (Q86YV6 1-388): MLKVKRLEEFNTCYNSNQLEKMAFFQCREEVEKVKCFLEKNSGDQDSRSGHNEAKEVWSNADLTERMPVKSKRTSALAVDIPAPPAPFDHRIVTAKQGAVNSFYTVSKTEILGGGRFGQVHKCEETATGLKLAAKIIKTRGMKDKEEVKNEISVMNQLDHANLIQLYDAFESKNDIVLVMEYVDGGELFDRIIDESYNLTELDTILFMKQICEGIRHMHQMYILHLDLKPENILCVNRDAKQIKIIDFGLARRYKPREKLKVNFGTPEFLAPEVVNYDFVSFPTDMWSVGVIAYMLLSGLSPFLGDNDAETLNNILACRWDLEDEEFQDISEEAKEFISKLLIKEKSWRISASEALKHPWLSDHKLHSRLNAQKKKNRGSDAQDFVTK

CN(C)c1ncc(F)c(-c2cnn3ncccc23)n1
remaining binding (binding; 1 µM): 100%

COc1ncc2cc3ccccc3nc2c1C#N
remaining binding (cell-free assay; competition with immobilised ligand; 5 µM): 93%

Cc1cnc(Nc2ccc(C(=O)N3CCC(N4CCCC4)CC3)cc2)nc1-c1cc2ccccc2s1
remaining binding (binding; competition with immobilised ligand; 1 µM): 0%

O=C(NCC1CCOCC1)c1n[nH]cc1NC(=O)c1c(F)cccc1F
remaining binding (binding; competition with immobilised ligand; 1 µM): 100%

CS(=O)(=O)N1CCCC(NC(=O)[C@H](CCC2CCCCC2)NC(=O)c2ccc(CNc3ncnc4c3nnn4-c3ccccc3)cc2)C1 (stereo partly shown)
remaining binding (cell-free assay; competition with immobilised ligand; 0.1 µM): 100%

O=C(NCCCN1CCOCC1)c1ccc(Nc2ncc(Cl)c(-c3ccc(Cl)s3)n2)cc1
remaining binding (binding; competition with immobilised ligand; 1 µM): 0.05%

Cc1cnn2ncc(-c3ccnc(N(C)C)n3)c2c1
remaining binding (binding; 1 µM): 80%

Cc1nc(Cc2cccc(C(F)(F)F)c2)sc1-c1ccc(C(N)=O)nc1
remaining binding (cell-free assay; competition with immobilised ligand; 1 µM): 91%

COc1cnc(Nc2cccc(S(N)(=O)=O)c2)nc1N1CCN(c2ccccc2)C(=O)C1
remaining binding (binding; competition with immobilised ligand; 1 µM): 100%

N[C@H]1CCN(c2nccc(-c3cnn4ncccc34)n2)C1
remaining binding (binding; 1 µM): 100%

O=C(NCCCN1CCOCC1)c1ccc(Nc2nccc(-c3cc4ccccc4s3)n2)cc1
remaining binding (binding; competition with immobilised ligand; 1 µM): 0.1%

CCN1CCN(Cc2ccc(C(=O)Nc3ccc(C)c(Oc4ccc5c(c4)CC(=O)N5)c3)cc2C(F)(F)F)CC1
remaining binding (binding; competition with immobilised ligand; 1 µM): 84%

C[C@@H](c1ccc(-n2cnc3c(N)ncnc32)cc1)N1CCc2nn(C)c(Cc3ccccc3)c2C1=O
remaining binding (binding; competition with immobilised ligand; 0.1 µM): 100%

O=S(=O)(NC1CCC(c2cc(F)ccc2F)(S(=O)(=O)c2ccc(Cl)cc2)CC1)C(F)(F)F (stereo not shown)
remaining binding (cell-free assay; competition with immobilised ligand; 1 µM): 100%

CC1CCCN1c1nccc(-c2cnn3ncccc23)n1 (stereo not shown)
remaining binding (binding; 1 µM): 100%

CC(=O)c1c(NS(C)(=O)=O)c2cc(-c3ccc(Cl)cc3)c(-c3ccc(Cl)cc3Cl)nc2n(C)c1=O
remaining binding (cell-free assay; competition with immobilised ligand; 1 µM): 100%

COc1ccnn2ncc(-c3ccnc(N(C)C)n3)c12
remaining binding (binding; 1 µM): 100%

Nc1cnc(N2CCc3cc(S(=O)(=O)Nc4c(F)cc(Cl)cc4F)cc(N4CCCC4=O)c32)nc1
remaining binding (cell-free assay; competition with immobilised ligand; 1 µM): 100%

Nc1ncc2c(n1)-c1c([nH]c3ccc(C#CC4CC4)cc13)CCCC2
remaining binding (binding; competition with immobilised ligand; 1 µM): 83%
